Published values gathered from unrelated publications.
Lines come from different studies, so protocols differ.
Cell line: MCF-10A
Read-out: cell growth or viability

| SMILES | assay | setting | IC50 |
| --- | --- | --- | --- |
| C[C@](C#N)(COc1cc(C#N)ccc1C(F)(F)F)NC(=O)c1ccc(SC(F)(F)F)cc1 |  | 48 h | ~32.8 µM |
| CCCc1ccc(-c2cnc3c(n2)CCCC3)cc1 |  | 48 h | > 50 µM |
| c1ccc2cc(-c3nnc(NC4CCCCC4)[nH]3)ccc2c1 |  | 48 h | 86.6 µM |
| Cc1cc2ncc(-c3ccccc3)nc2cc1C |  | 48 h | > 50 µM |
| COc1cccc2c1C(=O)c1c(O)c3c(c(O)c1C2=O)C[C@@](O)(C(=O)CO)C[C@@H]3O[C@H]1C[C@H](N)[C@H](O)[C@H](C)O1 | resazurin | 72 h | 0.037 µM |
| C[C@H]1O[C@@H](n2cc(F)c(=O)[nH]c2=O)[C@H](O)[C@@H]1O | CCK-8 | 48 h | 8.51 µM |
| COc1cccc2c1C(=O)c1c(O)c3c(c(O)c1C2=O)C[C@@](O)(C(=O)CO)C[C@@H]3O[C@H]1C[C@H](N)[C@H](O)[C@H](C)O1 |  | 48 h | 77 µM |
| CCCOc1cccc(-c2cnc3c(n2)CCCC3)c1 |  | 48 h | > 50 µM |
| O=C(NC(=S)NCCNC(=S)NC(=O)c1ccc2ccccc2c1)c1ccc2ccccc2c1 |  | 48 h | 86.1 µM |
| COc1ccc(-c2cnc3c(n2)CCCC3)cc1C#N |  | 48 h | > 50 µM |
| CC(C)C(=O)Nc1ccc([N+](=O)[O-])c(C(F)(F)F)c1 | CCK-8 | 48 h | 21.4 µM |
| CCN(CC)CCNC(=O)c1c(C)[nH]c(/C=C2\C(=O)Nc3ccc(F)cc32)c1C |  | 72 h | 4.07 µM |
| O=C(/C=C/c1ccccc1)c1ccccc1 | resazurin | 72 h | 3.15 µM |
| CC(C)[C@H](NC(=O)c1cc(Cl)ccc1OCCNC(=O)OC(C)(C)C)C(=O)Nc1ccc([N+](=O)[O-])cc1Cl | MTT | 72 h | > 60 µM |
